The values that follow come from ChEMBL document CHEMBL3045425, “Isolation and identification of precocenes and piperitone from essential oils as specific inhibitors of trichothecene production by Fusarium graminearum” (J Agric Food Chem, 2009).

The subject of one series is Fusarium culmorum. Kind of series: Inhibition of 3-acetyldeoxynivalenol production by Fusarium culmorum in liquid culture. The class given is functional, organism-based.
Series [1] concerns Fusarium graminearum. Briefly: Effect on deoxynivalenol synthetic pathway intermediates accumulation in Fusarium graminearum at 1000 uM by TLC analysis. In kind it is functional, organism-based. The method, boiled down: (§1)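 Pooled broth (5 × 10 mL) was split into filtrate and mycelia. Filtrate was extracted with ethyl acetate and mycelia with methanol. n-Hexane and ethyl acetate fractions were examined spectroscopically for intermediate signals such as trichodiene.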

Series [2] concerns Fusarium graminearum. Briefly: microbe, parasite or virus in culture. The class given is functional, organism-based. As to conditions: 168 h.
Series [3] deals with Fusarium graminearum. The class given is functional, organism-based.
Series [4] deals with Fusarium graminearum. Kind of series: Downregulation of Tri10 gene expression in Fusarium graminearum at 300 to 1000 uM measured after 72 hr by quantitative-RT-PCR analysis. The class given is functional, organism-based. The method, boiled down:
(§2)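 Spores (1 × 10^5/tube) grown in 5 mL SYEP medium with shaking at 300 rpm, 26.5 °C, for 72 h, with or without compound at 300 or 1000 µM. Mycelial total RNA was used for SYBR Green qRT-PCR on cDNA from 0.005 µg RNA: 95 °C 10 min, then 40 cycles of 95 °C 15 s / 60 °C 1 min. Normalised to β-tubulin mRNA; n = 3.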

Series [5] concerns Fusarium graminearum. Briefly: Downregulation of Tri6 gene expression in Fusarium graminearum at 300 to 1000 uM measured after 72 hr by quantitative-RT-PCR analysis. The class given is functional, organism-based. The essentials:
as §2

For series [6], the system named is Fusarium graminearum. Kind of series: Growth inhibition of Fusarium graminearum assessed as mycelial weight at 26.5 degC after 7 days. In kind it is organism-based. As to conditions: in vivo, 168 h. The essentials:
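Methanolic sample added to 5 mL SYEP (sucrose 5%, yeast extract 0.1%, polypeptone 0.1%), final methanol 0.3%. Inoculated with 1 × 10^5 spores/tube and shaken at 300 rpm, 26.5 °C, for 7 days. Mycelia were collected on cheesecloth, washed with water, dried at 100 °C for 3 h and weighed.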

The subject of series [7] is Fusarium graminearum. Kind of series: microbe, parasite or virus in culture. In kind it is functional.
Series [8] deals with Fusarium graminearum. Kind of series: Downregulation of Tri5 gene expression in Fusarium graminearum at 300 to 1000 uM measured after 72 hr by quantitative-RT-PCR analysis. In kind it is functional, organism-based. The method, boiled down: as §2
In series [9] the test system is Fusarium graminearum. Kind of series: Downregulation of Tri4 gene expression in Fusarium graminearum at 300 to 1000 uM measured after 72 hr by quantitative-RT-PCR analysis. The class given is functional, organism-based. The method, boiled down: as §2
Series [10] has as its system Fusarium graminearum. Kind of series: microbe, parasite or virus in culture. The class given is functional. The source holds these as a separate data set.
The subject of series [11] is Fusarium graminearum. Kind of series: Downregulation of Tri10 gene expression in Fusarium graminearum at 26.5 degC measured after 48 to 96 hr by quantitative-RT-PCR analysis. In kind it is functional, organism-based. The essentials:
(§3)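 SYEP liquid medium (5 mL/tube) inoculated with 1 × 10^5 spores and shaken at 300 rpm, 26.5 °C, with or without compound at 3 or 30 µM, for 48, 96 or 144 h. Total RNA was taken from the mycelia. SYBR Green real-time RT-PCR was run on cDNA from 0.005 µg RNA: 95 °C 10 min, then 40 cycles of 95 °C 15 s / 60 °C 1 min. β-tubulin mRNA was the reference; n = 3.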

For series [12], the system named is Fusarium graminearum. Briefly: Downregulation of Tri5 gene expression in Fusarium graminearum at 3 to 30 uM at 26.5 degC measured after 48 to 144 hr by quantitative-RT-PCR analysis. In kind it is functional, organism-based. The method, boiled down: as §3
Series [13] relates to Fusarium graminearum. The class given is functional, organism-based. This is another data set of the same source.
Series [14] relates to Fusarium graminearum. Briefly: Downregulation of Tri6 gene expression in Fusarium graminearum at 26.5 degC measured after 48 to 96 hr by quantitative-RT-PCR analysis. In kind it is functional, organism-based. The method, boiled down:
as §3

For series [15], the system named is Fusarium graminearum. Briefly: Downregulation of Tri4 gene expression in Fusarium graminearum at 3 to 30 uM at 26.5 degC measured after 48 to 144 hr by quantitative-RT-PCR analysis. The class given is functional, organism-based. The method, boiled down: as §3
Series [16] relates to Fusarium graminearum. Briefly: Effect on deoxynivalenol synthetic pathway intermediates accumulation in Fusarium graminearum at 30 uM by TLC analysis. In kind it is functional, organism-based. The method, boiled down: as §1

The structures appear in SMILES notation. Activity calls are given as the source filed them. The rule behind the calls is not given here.

On to `CC(=O)c1cccc2oc(=O)[nH]c12` [4-ACETYL-2-BENZOXAZOLINONE], for which, in the series on Fusarium culmorum, the IC50 was 4 µM.
Turning to `CC1=CC(=O)[C@@H](C(C)C)CC1` [(-)-PIPERITONE], in the series on Fusarium graminearum [1], the result was inactive. Besides, the figures for the IC50 in the series on Fusarium graminearum [2] and in the series on Fusarium graminearum [3] were 306 µM and 61.2 ppm, respectively. Also, the inhibition entry with Fusarium graminearum [4], in the series with Fusarium graminearum [5], with Fusarium graminearum [8] and with Fusarium graminearum [9] was “Active” throughout. In addition, the Activity entry with Fusarium graminearum [6] is given as “Non-toxic”. This compound also displayed an inhibition at 5.7 ppm in the series with Fusarium graminearum [7] of 20%. The inhibition at 152 ppm with Fusarium graminearum [10] amounted to 25%.
As for `COc1cc2c(cc1OC)OC(C)(C)C=C2` [PROCOCENE II], the inhibition entry in the series on Fusarium graminearum [11] and in the series on Fusarium graminearum [14] was “Dose-dependent effect” in each case. Also, the IC50 in the series on Fusarium graminearum [2] is 1.2 µM; in the series with Fusarium graminearum [3], 0.36 ppm; in the series on Fusarium graminearum [13] it was 2 ppm. The inhibition result in the series with Fusarium graminearum [12] and in the series on Fusarium graminearum [15] was “Active” each time. In addition, the Activity entry in the series on Fusarium graminearum [6] was “Non-toxic”. The result with Fusarium graminearum [16] was inactive.
On to `COc1ccc2c(c1)OC(C)(C)C=C2` [PROCOCENE I], for which the figures for the IC50 with Fusarium graminearum [2] and in the series on Fusarium graminearum [3] were 16.6 µM and 1.3 ppm, respectively. Moreover, the inhibition at 5.7 ppm in the series on Fusarium graminearum [7] was found to be 20%. The compound further gave an inhibition at 152 ppm in the series on Fusarium graminearum [10] of 25%.

Usually inhibition stands for the change of the read-out against control, counted positive when it falls.
